Experiment [1] in a line: Inhibition of pig pancreatic lipase type 2 using p-nitrophenyl butyrate as substrate preincubated with enzyme for 10 mins followed by susbtrate addition and measured after 30 mins by spectrophotometric analysis. Further details: species or system Sus scrofa. The procedure, abridged: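 PL (300 U/mL stock, in 50 mM phosphate buffer pH 7.2) was preincubated with compound aliquots (MeOH or MeOH:DMSO 95:5 stocks) for 10 min at 37 °C. p-Nitrophenyl butyrate (3.2 mM stock) was then added and incubated 30 min at 37 °C with shaking, read at 405 nm. Five concentrations per compound, in triplicate. % inhibition was taken from absorbance vs no-compound control, and IC50 by regression.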

Experiment [2] is filed under the species Sus scrofa. Put plainly: Binding affinity to pig pancreatic lipase type 2 assessed as Stern-Volmer quenching constant at 37 degC measured after 1 min by Stern-Volmer plot analysis. The procedure, abridged: (§1)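 Intrinsic Trp fluorescence titration of PL, 1.1 μM in 0.1 M phosphate buffer with 0.1 M NaCl, pH 7.4, by successive 1 or 2 μL additions of compound. Run at 27, 32 and 37 °C, each in triplicate. Excitation 285 nm, slits 10 nm. Spectrum recorded 1 min after each addition. Intensity at the emission maximum was used for Stern–Volmer plots.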

The species named for experiment [3] is Sus scrofa. Put plainly: Binding affinity to pig pancreatic lipase type 2 assessed as quenching rate constant at 27 degC measured after 1 min by Stern-Volmer plot analysis. The method, boiled down: as §1
For experiment [4], the species on record is Sus scrofa. In words: Binding affinity to pig pancreatic lipase type 2 assessed as binding constant at 37 degC measured after 1 min by Stern-Volmer plot analysis. The method, boiled down: as §1
The species named for experiment [5] is Sus scrofa. Put plainly: Binding affinity to pig pancreatic lipase type 2 assessed as binding constant at 27 degC measured after 1 min by Stern-Volmer plot analysis. The method, boiled down:
as §1

The species entered for experiment [6] is Sus scrofa. In words: Binding affinity to pig pancreatic lipase type 2 assessed as decrease in fluorescence intensity at 37 degC measured after 1 min by fluorescence spectral analysis. The procedure, abridged: as §1
The species entered for experiment [7] is Sus scrofa. In words: Binding affinity to pig pancreatic lipase type 2 assessed as Stern-Volmer quenching constant at 27 degC measured after 1 min by Stern-Volmer plot analysis. The method, boiled down:
as §1

Experiment [8] is filed under the species Sus scrofa. In words: Binding affinity to pig pancreatic lipase type 2 assessed as bathochromic shift of maximum fluorescence intensity at 32 degC measured after 1 min by fluorescence spectral analysis. The procedure, abridged: as §1
The species named for experiment [9] is Sus scrofa. Put plainly: Binding affinity to pig pancreatic lipase type 2 assessed as bathochromic shift of maximum fluorescence intensity at 27 degC measured after 1 min by fluorescence spectral analysis. The method, boiled down:
as §1

The species named for experiment [10] is Sus scrofa. Put plainly: Binding affinity to pig pancreatic lipase type 2 assessed as quenching rate constant at 32 degC measured after 1 min by Stern-Volmer plot analysis. The method, boiled down: as §1
For experiment [11], the species on record is Sus scrofa. In words: Binding affinity to pig pancreatic lipase type 2 assessed as binding constant at 32 degC measured after 1 min by Stern-Volmer plot analysis. The procedure, abridged: as §1
The species named for experiment [12] is Sus scrofa. In words: Binding affinity to pig pancreatic lipase type 2 assessed as Stern-Volmer quenching constant at 32 degC measured after 1 min by Stern-Volmer plot analysis. The method, boiled down: as §1
Experiment [13] is described as follows: Non-competitive inhibition of pig pancreatic lipase type 2 using varying concentrations of p-nitrophenyl butyrate as substrate measured every 1 min for 30 mins by Lineweaver-Burk plot analysis. Further details: species or system Sus scrofa. The method, boiled down: (§2)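 A405 was read every 1 min for 30 min. Mode of inhibition was from Lineweaver–Burk plots of 1/v0 vs 1/[S]. Ki and K'i were obtained from replots of slope and y-intercept versus inhibitor concentration.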

Experiment [14] can be described thus: Competitive inhibition of pig pancreatic lipase type 2 using varying concentrations of p-nitrophenyl butyrate as substrate measured every 1 min for 30 mins by Lineweaver-Burk plot analysis. Also noted: species or system Sus scrofa. The procedure, abridged: as §2
The species entered for experiment [15] is Sus scrofa. Put plainly: Binding affinity to pig pancreatic lipase type 2 assessed as decrease in fluorescence intensity at 27 degC measured after 1 min by fluorescence spectral analysis. The procedure, abridged:
as §1

The species named for experiment [16] is Sus scrofa. Put plainly: Binding affinity to pig pancreatic lipase type 2 assessed as bathochromic shift of maximum fluorescence intensity at 37 degC measured after 1 min by fluorescence spectral analysis. The method, boiled down: as §1
Experiment [17] is filed under the species Sus scrofa. Put plainly: Binding affinity to pig pancreatic lipase type 2 assessed as decrease in fluorescence intensity at 32 degC measured after 1 min by fluorescence spectral analysis. The procedure, abridged:
as §1

Experiment [18] is filed under the species Sus scrofa. Put plainly: Binding affinity to pig pancreatic lipase type 2 assessed as quenching rate constant at 37 degC measured after 1 min by Stern-Volmer plot analysis. The procedure, abridged: as §1

Activity calls are given as the source filed them. The calls are words filed in the database; no cut-off is given here.

A word on the IC50: it is the midpoint of a concentration-inhibition curve. Lower therefore signals inhibition by little substance. The Ki is the dissociation constant of the complex between target and ligand, obtained from inhibition or displacement.

On to `COc1ccc(-c2coc3c(O)c(O)ccc3c2=O)cc1`, for which the IC50 in experiment [1] worked out at 93 µM. This counts as double-digit micromolar.

As for `O=c1c(-c2ccc(O)c(O)c2)coc2cc(O)ccc12`, the half-maximal inhibitory concentration (IC50) in experiment [1] was 70 µM.

In experiment [1], `COc1ccc2c(=O)c(-c3ccc(OC)c(OC)c3)coc2c1` yielded a half-maximal inhibitory concentration (IC50) of 360 µM.

As to `O=c1c(-c2cc(Br)c(O)c(Br)c2)coc2c(Br)c(O)ccc12`, the KSV in the experiment filed under Sus scrofa [2] was 1.11 10^4L/mol; in the experiment filed under Sus scrofa [7], 0.58 10^4L/mol; in the experiment filed under Sus scrofa [12], 0.96 10^4L/mol. In addition, the results for the Kq in the experiment filed under Sus scrofa [3], in the experiment listed under Sus scrofa [10] and in the experiment listed under Sus scrofa [18] were 0.36 10^13L/mol.s, 0.6 10^13L/mol.s and 0.7 10^13L/mol.s, respectively. The Ka in the experiment filed under Sus scrofa [4] was 3.21 10^4L/mol; in the experiment filed under Sus scrofa [5], 0.32 10^4L/mol; in the experiment listed under Sus scrofa [11] it was 1.99 10^4L/mol. For the same molecule, the result in the experiment filed under Sus scrofa [6], in the experiment filed under Sus scrofa [8], in the experiment listed under Sus scrofa [9], in the experiment listed under Sus scrofa [15], in the experiment filed under Sus scrofa [16] and in the experiment filed under Sus scrofa [17] was Active. Besides, the Ki in experiment [13] worked out at 1200 µM; in [14] it was 90 µM. For the same molecule, 63 µM corresponded to half-maximal inhibition in experiment [1] (IC50).

On to `COc1ccc(-c2coc3c(Br)c(O)ccc3c2=O)cc1Br`, for which, in experiment [1], the IC50 came to 100 µM.

`Cc1cc(O)cc2occ(-c3ccc(O)c(O)c3)c(=O)c12` registered an IC50 in experiment [1] of 92 µM.

For `CC(=O)Oc1ccc2c(=O)c(-c3ccc(OC(C)=O)c(OC(C)=O)c3)coc2c1`, the concentration for half-maximal inhibition (IC50) in [1] was 122 µM.

Turning to `COc1ccc(-c2coc3c(Br)c(O)ccc3c2=O)cc1`, the figures for the KSV in the experiment listed under Sus scrofa [2], in the experiment listed under Sus scrofa [7] and in the experiment filed under Sus scrofa [12] were 2.29 10^4L/mol, 4.69 10^4L/mol and 3.34 10^4L/mol, respectively. Moreover, the Kq in the experiment listed under Sus scrofa [3] is 2.95 10^13L/mol.s; in the experiment listed under Sus scrofa [10], 2.1 10^13L/mol.s; in the experiment filed under Sus scrofa [18], 1.43 10^13L/mol.s. Also, the Ka in the experiment filed under Sus scrofa [4] was 1.47 10^4L/mol; in the experiment filed under Sus scrofa [5] it was 12.4 10^4L/mol; in the experiment listed under Sus scrofa [11], 8.47 10^4L/mol. Besides, the result in the experiment listed under Sus scrofa [6], in the experiment filed under Sus scrofa [8], in the experiment listed under Sus scrofa [9], in the experiment listed under Sus scrofa [15], in the experiment filed under Sus scrofa [16] and in the experiment filed under Sus scrofa [17] was Active. Besides, the values for the Ki in experiment [13] and in experiment [14] were 1900 µM and 320 µM, respectively. This molecule also displayed an IC50 in experiment [1] of 87 µM.

As to `O=c1c(-c2ccc(O)cc2)coc2cc(O)ccc12` [DAIDZEIN], the KSV in the experiment filed under Sus scrofa [2] was 4.08 10^4L/mol; in the experiment listed under Sus scrofa [7], 8.95 10^4L/mol; in the experiment filed under Sus scrofa [12] it was 4.94 10^4L/mol. Also, the Kq in the experiment listed under Sus scrofa [3] is 5.62 10^13L/mol.s; in the experiment filed under Sus scrofa [10], 3.11 10^13L/mol.s; in the experiment listed under Sus scrofa [18], 2.57 10^13L/mol.s. Moreover, the Ka in the experiment filed under Sus scrofa [4] was 1.02 10^4L/mol; in the experiment filed under Sus scrofa [5], 5.3 10^4L/mol; in the experiment filed under Sus scrofa [11], 1.2 10^4L/mol. For the same molecule, the result in the experiment filed under Sus scrofa [6], in the experiment filed under Sus scrofa [8], in the experiment listed under Sus scrofa [9], in the experiment filed under Sus scrofa [15], in the experiment listed under Sus scrofa [16] and in the experiment listed under Sus scrofa [17] was Active. Also, the Ki amounted to 630 µM in experiment [13] and 300 µM in [14]. This molecule also gave an IC50 in experiment [1] of 83 µM.

In the case of `COc1ccc(-c2coc3cc(O)ccc3c2=O)cc1` [FORMONONETIN], the KSV in the experiment listed under Sus scrofa [2] was 1.06 10^4L/mol; in the experiment filed under Sus scrofa [7], 0.72 10^4L/mol; in the experiment filed under Sus scrofa [12] it was 1.02 10^4L/mol. Moreover, the Kq was 0.45 10^13L/mol.s in the experiment filed under Sus scrofa [3], 0.64 10^13L/mol.s in the experiment listed under Sus scrofa [10] and 0.66 10^13L/mol.s in the experiment filed under Sus scrofa [18]. Besides, the results for the Ka in the experiment filed under Sus scrofa [4], in the experiment filed under Sus scrofa [5] and in the experiment listed under Sus scrofa [11] were 0.27 10^4L/mol, 0.16 10^4L/mol and 0.22 10^4L/mol, respectively. Besides, the result in the experiment filed under Sus scrofa [6], in the experiment listed under Sus scrofa [8], in the experiment filed under Sus scrofa [9], in the experiment filed under Sus scrofa [15], in the experiment filed under Sus scrofa [16] and in the experiment listed under Sus scrofa [17] was Active. The Ki in experiment [13] turned out to be 2900 µM; in experiment [14], 640 µM. In experiment [1], this molecule yielded an IC50 of 120 µM.

Turning to `O=c1c(-c2ccc(O)cc2)coc2cc(O)cc(O)c12` [GENISTEIN], the KSV in the experiment listed under Sus scrofa [2] was 1.07 10^4L/mol; in the experiment filed under Sus scrofa [7], 1.88 10^4L/mol; in the experiment filed under Sus scrofa [12], 1.5 10^4L/mol. Moreover, the Kq in the experiment listed under Sus scrofa [3] was 1.18 10^13L/mol.s; in the experiment listed under Sus scrofa [10], 0.94 10^13L/mol.s; in the experiment listed under Sus scrofa [18] it was 0.67 10^13L/mol.s. Besides, the values for the Ka in the experiment filed under Sus scrofa [4], in the experiment listed under Sus scrofa [5] and in the experiment listed under Sus scrofa [11] were 0.44 10^4L/mol, 1.24 10^4L/mol and 0.87 10^4L/mol, respectively. The outcome in the experiment listed under Sus scrofa [6], in the experiment filed under Sus scrofa [8], in the experiment filed under Sus scrofa [9], in the experiment listed under Sus scrofa [15], in the experiment listed under Sus scrofa [16] and in the experiment filed under Sus scrofa [17] was Active. Further, the inhibitory constant (Ki) in experiment [14] came to 80 µM. For the same molecule, the IC50 in experiment [1] stood at 60 µM.

For `CCCCCCCCCCC[C@@H](C[C@@H]1OC(=O)[C@H]1CCCCCC)OC(=O)[C@H](CC(C)C)NC=O` [ORLISTAT], the IC50 in experiment [1] turned out to be 0.6 µM. That is a sub-micromolar value.

(Values after ChEMBL document CHEMBL4823247, “Natural Isoflavones and Semisynthetic Derivatives as Pancreatic Lipase Inhibitors” (J Nat Prod, 2021).)
